The record followed here is ChEMBL document CHEMBL1142555, “Cytotoxic activity of some phenanthroindolizidine N-oxide alkaloids from Cynanchum vincetoxicum” (J Nat Prod, 2000).

Assay [1] is described as follows: Cytotoxicity against multidrug-resistant human KBV1 cells after 72 hrs by MTS reduction assay. Format: functional, cell-based. Particulars: KB-V1, 72 h. Put shortly: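 KB-V1 multidrug-resistant line (P-170 glycoprotein) kept without vinblastine, using passages 5-15, in DMEM/10% FBS at 37 °C and 5% CO2. Cells were trypsinized at 60-70% confluence and seeded at 7 × 10^3/well for 24 h. Compound was added in medium (DMSO ≤0.25%), six replicates per concentration, for 72 h. Read-out was MTS/PMS, 50 min, A492. IC50 came from three separate passages.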

A short description of assay [2]: Cytotoxicity against drug-resistant human KB31 cells after 72 hrs by MTS reduction assay. The assay is classed as functional, cell-based. Particulars: KB 3-1, 72 h, in the assay text read “drug-sensitive” for “drug-resistant”. Put shortly:
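KB-3-1 cells grown as monolayers in DMEM with 10% FBS at 37 °C and 5% CO2, harvested by trypsin at 70-80% confluence and seeded at 4 × 10^3/well for 24 h. Dilutions of DMSO stock in medium were added (DMSO ≤0.25% final, also in controls), six wells per concentration, for 72 h. Viable cells were read by MTS/PMS, 50 min, A492. IC50 came from three passages.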

The nature of assay [3]: Resistance index, ratio of IC50 for human KBV1 cells to IC50 for human KB31 cells. Format: functional. Put shortly: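 Ratio of the IC50 in KB-V1 cells to the IC50 in parental KB-3-1 cells, each from a 72-h MTS/PMS proliferation assay (A492) run in parallel under the same dosing conditions (DMSO ≤0.25%, six replicates per concentration, three separate determinations).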

As to `COc1ccc2c3c(c4cc(OC)c(OC)cc4c2c1)[C@@H](O)[C@H]1CCC[N+]1([O-])C3` (stereo not given in full), the concentration for half-maximal inhibition (IC50) in assay [1] stood at 160 nM; in assay [2] it was 100 nM.

`COc1ccc(C2=C(c3ccc(OC)c(OC)c3)C[C@H]3CCC[N+]3([O-])C2)cc1` (stereo not given in full): the half-inhibitory concentration (IC50) in assay [1] stood at 3300 nM; in assay [2], 2550 nM.

For `COc1ccc2c3c(c4cc(OC)c(OC)cc4c2c1)C[C@H]1CCC[N+]1([O-])C3` (stereo not given in full), the figures for the half-inhibitory concentration (IC50) in assay [1] and in assay [2] were 160 nM and 110 nM, respectively.

Regarding `COC(=O)c1ccccc1-c1c2ccc(=N)cc-2oc2cc(N)ccc12.Cl` [RHODAMINE123], the figures for the half-inhibitory concentration (IC50) in assay [1] and in assay [2] were above 500000 nM and 1400 nM, respectively. Moreover, the Ratio in assay [3] is 500.

Take `CC[C@]1(O)C[C@@H]2CN(CCc3c([nH]c4ccccc34)[C@@](C(=O)OC)(c3cc4c(cc3OC)N(C)[C@H]3[C@@](O)(C(=O)OC)[C@H](OC(C)=O)[C@]5(CC)C=CCN6CC[C@]43[C@@H]65)C2)C1` [VINBLASTINE]: the Ratio in assay [3] amounted to 210.

A word on the IC50: it is the midpoint of a concentration-inhibition curve. A low value points to greater potency in that assay.
